Results from ChEMBL document CHEMBL4033712, “Synthesis and biological evaluation of new C-12(α/β)-(N-) sulfamoyl-phenylamino-14-deoxy-andrographolide derivatives as potent anti-cancer agents” (Bioorg Med Chem Lett, 2017).

Tests used:
Type in all cases: functional
OVCAR-4 = test: Anticancer activity against human OVCAR4 cells assessed as cell growth at 10 uM after 48 hrs by sulforhodamine B assay relative to control; details: OVCAR-4, 48 h, read-out: Activity
In short: (§1)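 Single-dose NCI-60 panel screen: compound added at 10 µM and the culture incubated 48 h. The end point was read by protein staining with sulforhodamine B. The value is percent growth of treated cells relative to untreated control cells, reported as a mean graph across the panel.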

OVCAR-8 = test: Anticancer activity against human OVCAR8 cells assessed as cell growth at 10 uM after 48 hrs by sulforhodamine B assay relative to control; details: OVCAR-8, 48 h, read-out: Activity; in short: as §1
NCI/ADR-RES = test: Anticancer activity against human NCI/ADR-RES cells assessed as cell growth at 10 uM after 48 hrs by sulforhodamine B assay relative to control; details: read-out: Activity; in short: as §1
786-0 = test: Anticancer activity against human 786-0 cells assessed as cell growth at 10 uM after 48 hrs by sulforhodamine B assay relative to control; details: 786-0, 48 h, read-out: Activity; in short: as §1
MDA-MB-468 = test: Anticancer activity against human MDA-MB-468 cells assessed as cell growth at 10 uM after 48 hrs by sulforhodamine B assay relative to control; details: MDA-MB-468, 48 h, read-out: Activity; in short: as §1
UACC-257 = test: Anticancer activity against human UACC257 cells assessed as cell growth at 10 uM after 48 hrs by sulforhodamine B assay relative to control; details: UACC-257, 48 h, read-out: Activity
In short: (§2)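 NCI-60 single-dose screen: compound added at 10 µM, cultures incubated 48 h. End point by sulforhodamine B protein-binding dye. Value reported as percent growth of treated cells relative to untreated control cells.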

SF-268 = test: Anticancer activity against human SF268 cells assessed as cell growth at 10 uM after 48 hrs by sulforhodamine B assay relative to control; details: SF-268, 48 h, read-out: Activity; in short: as §1
NCI-H23 = test: Anticancer activity against human NCI-H23 cells assessed as cell growth at 10 uM after 48 hrs by sulforhodamine B assay relative to control; details: NCI-H23, 48 h, read-out: Activity; in short: as §1
IGROV-1 = test: Anticancer activity against human IGROV1 cells assessed as cell growth at 10 uM after 48 hrs by sulforhodamine B assay relative to control; details: IGROV-1, 48 h, read-out: Activity; in short: as §1
CAKI-1 = test: Anticancer activity against human Caki1 cells assessed as cell growth at 10 uM after 48 hrs by sulforhodamine B assay relative to control; details: CAKI-1, 48 h, read-out: Activity; in short: as §1
Hs-578T = test: Anticancer activity against human Hs 578T cells assessed as cell growth at 10 uM after 48 hrs by sulforhodamine B assay relative to control; details: read-out: Activity; in short: as §1
NCI-H460 = test: Anticancer activity against human NCI-H460 cells assessed as cell growth at 10 uM after 48 hrs by sulforhodamine B assay relative to control; details: NCI-H460, 48 h, read-out: Activity; in short: as §1
BT-549 = test: Anticancer activity against human BT549 cells assessed as cell growth at 10 uM after 48 hrs by sulforhodamine B assay relative to control; details: BT-549, 48 h, read-out: Activity; in short: as §1
SN12C = test: Anticancer activity against human SN12C cells assessed as cell growth at 10 uM after 48 hrs by sulforhodamine B assay relative to control; details: read-out: Activity; in short: as §1
UO-31 = test: Anticancer activity against human UO31 cells assessed as cell growth at 10 uM after 48 hrs by sulforhodamine B assay relative to control; details: UO-31, 48 h, read-out: Activity; in short: as §2
SW-620 = test: Anticancer activity against human SW620 cells assessed as cell growth at 10 uM after 48 hrs by sulforhodamine B assay relative to control; details: SW-620, 48 h, read-out: Activity; in short: as §2
A549 = test: Anticancer activity against human A549/ATCC cells assessed as cell growth at 10 uM after 48 hrs by sulforhodamine B assay relative to control; details: A549, 48 h, read-out: Activity; in short: as §1
TK-10 = test: Anticancer activity against human TK10 cells assessed as cell growth at 10 uM after 48 hrs by sulforhodamine B assay relative to control; details: TK-10, 48 h, read-out: Activity; in short: as §2
NCI-H322M = test: Anticancer activity against human NCI-H322M cells assessed as cell growth at 10 uM after 48 hrs by sulforhodamine B assay relative to control; details: read-out: Activity; in short: as §1
T47D = test: Anticancer activity against human T47D cells assessed as cell growth at 10 uM after 48 hrs by sulforhodamine B assay relative to control; details: read-out: Activity; in short: as §2
CCRF-CEM = test: Anticancer activity against human CCRF-CEM cells assessed as cell growth at 10 uM after 48 hrs by sulforhodamine B assay relative to control; details: read-out: Activity; in short: as §1
SF-295 = test: Anticancer activity against human SF295 cells assessed as cell growth at 10 uM after 48 hrs by sulforhodamine B assay relative to control; details: SF-295, 48 h, read-out: Activity; in short: as §1
UACC-62 = test: Anticancer activity against human UACC62 cells assessed as cell growth at 10 uM after 48 hrs by sulforhodamine B assay relative to control; details: UACC-62, 48 h, read-out: Activity; in short: as §2
ACHN = test: Anticancer activity against human ACHN cells assessed as cell growth at 10 uM after 48 hrs by sulforhodamine B assay relative to control; details: read-out: Activity; in short: as §1
M14 = test: Anticancer activity against human M14 cells assessed as cell growth at 10 uM after 48 hrs by sulforhodamine B assay relative to control; details: M14, 48 h, read-out: Activity; in short: as §1
OVCAR-3 = test: Anticancer activity against human OVCAR3 cells assessed as cell growth at 10 uM after 48 hrs by sulforhodamine B assay relative to control; details: OVCAR-3, 48 h, read-out: Activity; in short: as §1
NCI-H522 = test: Anticancer activity against human NCI-H522 cells assessed as cell growth at 10 uM after 48 hrs by sulforhodamine B assay relative to control; details: NCI-H522, 48 h, read-out: Activity; in short: as §1
RPMI-8226 = test: Anticancer activity against human RPMI8226 cells assessed as cell growth at 10 uM after 48 hrs by sulforhodamine B assay relative to control; details: RPMI-8226, 48 h, read-out: Activity; in short: as §1
HT-29 = test: Anticancer activity against human HT-29 cells assessed as cell growth at 10 uM after 48 hrs by sulforhodamine B assay relative to control; details: HT-29, 48 h, read-out: Activity; in short: as §1
SK-MEL-2 = test: Anticancer activity against human SK-MEL-2 cells assessed as cell growth at 10 uM after 48 hrs by sulforhodamine B assay relative to control; details: SK-MEL-2, 48 h, read-out: Activity; in short: as §1
HL-60(TB) = test: Anticancer activity against human HL-60(TB) cells assessed as cell growth at 10 uM after 48 hrs by sulforhodamine B assay relative to control; details: HL-60, 48 h, read-out: Activity
In short: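 NCI-60 human tumour panel single-dose screen: cells exposed to 10 µM compound for 48 h. Growth end point read with sulforhodamine B protein-binding dye. Expressed as percent growth of treated cells versus untreated control cells.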

SMILES | growth at 10 µM (OVCAR-4) | growth at 10 µM (OVCAR-8) | growth at 10 µM (NCI/ADR-RES) | growth at 10 µM (786-0) | growth at 10 µM (MDA-MB-468) | growth at 10 µM (UACC-257) | growth at 10 µM (SF-268) | growth at 10 µM (NCI-H23) | growth at 10 µM (IGROV-1) | growth at 10 µM (CAKI-1) | growth at 10 µM (Hs-578T) | growth at 10 µM (NCI-H460) | growth at 10 µM (BT-549) | growth at 10 µM (SN12C) | growth at 10 µM (UO-31) | growth at 10 µM (SW-620) | growth at 10 µM (A549) | growth at 10 µM (TK-10) | growth at 10 µM (NCI-H322M) | growth at 10 µM (T47D) | further results
C=C1CC[C@@H]2[C@](C)(COC(C)=O)[C@H](OC(C)=O)CC[C@@]2(C)[C@H]1CC(Nc1ccc(S(=O)(=O)Nc2ncccn2)cc1)C1=CCOC1=O (some centres not stated) | 42.7% | 3.81% | 16.1% | -10.1% | -54% | 16.6% | 18.3% | 29.6% | 7.21% | 50.2% | 51.2% | 18.1% | -32% | 7.64% | -17.9% | -70% | 44.7% | 35.1% | 50.9% | 42.3% | growth at 10 µM (CCRF-CEM): -26.2%; growth at 10 µM (SF-295): 68%; growth at 10 µM (UACC-62): 3.93%; growth at 10 µM (ACHN): -56.1%; growth at 10 µM (M14): 4.76%; growth at 10 µM (OVCAR-3): -80.6%; growth at 10 µM (NCI-H522): -67.7%; growth at 10 µM (RPMI-8226): -12.7%; growth at 10 µM (HT-29): -48.6%; growth at 10 µM (SK-MEL-2): 41.9%; growth at 10 µM (HL-60(TB)): -17.2%
C=C1CC[C@@H]2[C@](C)(COC(C)=O)[C@H](OC(C)=O)CC[C@@]2(C)[C@H]1CC(Nc1ccc(S(=O)(=O)Nc2nccc(C)n2)cc1)C1=CCOC1=O (some centres not stated) | 32.3% | 10.5% | 20.9% | 32.5% | -45.8% | 48.5% | 43.2% | 48.4% | 25.8% | 61.4% | 68.6% | 46.9% | -2.66% | 25.1% | 33.4% | -49.6% | 63.4% | 83% | 64.8% | 69.1% | growth at 10 µM (CCRF-CEM): -19.2%; growth at 10 µM (SF-295): 78.7%; growth at 10 µM (UACC-62): 24.2%; growth at 10 µM (ACHN): -37.2%; growth at 10 µM (M14): 11.2%; growth at 10 µM (OVCAR-3): -45%; growth at 10 µM (NCI-H522): -50.6%; growth at 10 µM (RPMI-8226): -5.56%; growth at 10 µM (HT-29): -28.2%; growth at 10 µM (SK-MEL-2): 40.1%; growth at 10 µM (HL-60(TB)): -17.3%
